In ChEMBL document CHEMBL4428077, “Synthesis and Biological Evaluation of N-((1-(4-(Sulfonyl)piperazin-1-yl)cycloalkyl)methyl)benzamide Inhibitors of Glycine Transporter-1” (J Med Chem, 2016):

What was measured:
[1] = Drug level in Sprague-Dawley rat brain at 3 mg/kg, po measured 2 hrs post dose by LC-MS/MS analysis; type: ADME, organism-based; conditions: read-out: Drug uptake
Procedure, shortened: (§1)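 Drug-naive Sprague−Dawley rats (n = 4−5/group) were dosed orally once in 5% Solutol plus 20% Captisol in 25 mM PBS, pH 2, and euthanized 2 h later by CO₂. CSF was drawn from the cisterna magna. Drug was measured in CSF, brain and plasma; data as mean ± SEM.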

[2] = Drug level in Sprague-Dawley rat plasma at 10 mg/kg, po measured 2 hrs post dose by LC-MS/MS analysis; type: ADME, organism-based; procedure, shortened: as §1
[3] = Drug level in Sprague-Dawley rat CSF at 1 mg/kg, po measured 2 hrs post dose by LC-MS/MS analysis; type: ADME, organism-based, Cerebrospinal fluid; conditions: read-out: Drug uptake; procedure, shortened: as §1
[4] = Drug level in Sprague-Dawley rat CSF at 0.3 mg/kg, po measured 2 hrs post dose by LC-MS/MS analysis; type: ADME, organism-based, Cerebrospinal fluid; conditions: read-out: Drug uptake; procedure, shortened: as §1
[5] = target: T1, Sodium- and chloride-dependent glycine transporter 1 (Homo sapiens, UniProt P48067); test: Inhibition of glycine transporter-1B in human JAR cells assessed as reduction in [14C]glycine uptake preincubated for 10 mins followed by [14C]glycine addition measured after 3 hrs by scintillation proximity assay; type: cell-based
T1 sequence (P48067 whole entry): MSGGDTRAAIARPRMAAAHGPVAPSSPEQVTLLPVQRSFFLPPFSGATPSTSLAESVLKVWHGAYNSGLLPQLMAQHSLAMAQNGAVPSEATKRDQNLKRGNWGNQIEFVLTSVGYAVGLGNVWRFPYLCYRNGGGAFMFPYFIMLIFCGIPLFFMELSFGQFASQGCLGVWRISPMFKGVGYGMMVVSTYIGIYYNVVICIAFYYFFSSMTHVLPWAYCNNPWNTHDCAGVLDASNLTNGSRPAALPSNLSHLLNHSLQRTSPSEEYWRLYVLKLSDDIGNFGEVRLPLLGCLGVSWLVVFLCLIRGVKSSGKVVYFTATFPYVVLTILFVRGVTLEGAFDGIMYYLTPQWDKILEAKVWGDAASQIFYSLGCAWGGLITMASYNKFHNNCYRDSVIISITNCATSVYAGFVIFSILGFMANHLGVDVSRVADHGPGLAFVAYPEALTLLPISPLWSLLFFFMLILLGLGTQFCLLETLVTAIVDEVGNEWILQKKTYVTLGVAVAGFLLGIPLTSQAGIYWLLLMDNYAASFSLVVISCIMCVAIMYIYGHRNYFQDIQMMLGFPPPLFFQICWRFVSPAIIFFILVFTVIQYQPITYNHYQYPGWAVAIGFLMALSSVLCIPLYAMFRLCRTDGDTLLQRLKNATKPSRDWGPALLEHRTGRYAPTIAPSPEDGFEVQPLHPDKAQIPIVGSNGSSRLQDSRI
Procedure, shortened: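 Whole-cell SPA in JAR cells, which endogenously express hGlyT-1b. Cells (50,000 per well) were attached overnight in RPMI/10% FBS at 37 °C, 5% CO₂. [¹⁴C]glycine was then added and incubated 3 h at 37 °C. The assay window was set with unlabeled glycine. A reference standard ran on each plate. IC₅₀ values are means of n ≥ 2.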

[6] = test system: Rattus norvegicus; test: In vivo inhibition of glycine transporter-1 in Sprague-Dawley rat assessed as CSF glycine level at 1 mg/kg, po measured 2 hrs post dose by LC-MS/MS analysis relative to control; type: functional; design: scale not given: the % may be the effect or the level left
Procedure, shortened: (§2)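 Drug-naive adult male Sprague-Dawley rats, n = 4-5 per group, given a single oral dose of 0.4, 1.5, 4.7 or 15.7 μmol/kg. Vehicle was 5% Solutol + 10% Captisol in 25 mM PBS, pH 2. At 2 h, rats were killed by CO₂. CSF (50-100 μL) was taken from the cisterna magna, and brain and plasma were also collected. Glycine was measured by LC-MS/MS against a deuterated-glycine internal standard. Results given as % vehicle control (vehicle 30 min post-dose), mean ± SEM. Two-way ANOVA with Tukey test.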

[7] = Metabolic stability in human liver microsomes assessed as parent compound remaining at 3 uM incubated for 15 mins by LC-MS analysis; type: ADME, Microsome
Procedure, shortened: (§3)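 Liver microsomes incubated with compound at 3 μM for 15 min. Parent compound remaining was quantified by LC-MS.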

[8] = Drug level in Sprague-Dawley rat brain at 10 mg/kg, po measured 2 hrs post dose by LC-MS/MS analysis; type: ADME, organism-based; conditions: read-out: Drug uptake; procedure, shortened: as §1
[9] = Drug level in Sprague-Dawley rat brain at 0.3 mg/kg, po measured 2 hrs post dose by LC-MS/MS analysis; type: ADME, organism-based; conditions: read-out: Drug uptake; procedure, shortened: as §1
[10] = test system: Rattus norvegicus; test: In vivo inhibition of glycine transporter-1 in Sprague-Dawley rat assessed as CSF glycine level at 0.3 mg/kg, po measured 2 hrs post dose by LC-MS/MS analysis relative to control; type: functional; design: scale not given: the % may be the effect or the level left; procedure, shortened: as §2
[11] = Drug level in Sprague-Dawley rat CSF at 10 mg/kg, po measured 2 hrs post dose by LC-MS/MS analysis; type: ADME, organism-based, Cerebrospinal fluid; conditions: read-out: Drug uptake; procedure, shortened: as §1
[12] = Thermodynamic solubility in pH 7.4 PBS by shake flask method; type: physicochemical; conditions: read-out: Therm_solubility
Procedure, shortened: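 Thermodynamic shake-flask solubility in PBS, pH 7.4.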

[13] = test system: Rattus norvegicus; test: In vivo inhibition of glycine transporter-1 in Sprague-Dawley rat assessed as CSF glycine level at 10 mg/kg, po measured 2 hrs post dose by LC-MS/MS analysis relative to control; type: functional; design: scale not given: the % may be the effect or the level left; procedure, shortened: as §2
[14] = Drug level in Sprague-Dawley rat plasma at 0.3 mg/kg, po measured 2 hrs post dose by LC-MS/MS analysis; type: ADME, organism-based; procedure, shortened: as §1
[15] = Drug level in Sprague-Dawley rat brain at 1 mg/kg, po measured 2 hrs post dose by LC-MS/MS analysis; type: ADME, organism-based; conditions: read-out: Drug uptake; procedure, shortened: as §1
[16] = test system: Rattus norvegicus; test: In vivo inhibition of glycine transporter-1 in Sprague-Dawley rat assessed as CSF glycine level at 3 mg/kg, po measured 2 hrs post dose by LC-MS/MS analysis relative to control; type: functional; design: scale not given: the % may be the effect or the level left; procedure, shortened: as §2
[17] = Drug level in Sprague-Dawley rat CSF at 3 mg/kg, po measured 2 hrs post dose by LC-MS/MS analysis; type: ADME, organism-based, Cerebrospinal fluid; conditions: read-out: Drug uptake; procedure, shortened: as §1
[18] = Drug level in Sprague-Dawley rat plasma at 1 mg/kg, po measured 2 hrs post dose by LC-MS/MS analysis; type: ADME, organism-based; procedure, shortened: as §1
[19] = Drug level in Sprague-Dawley rat plasma at 3 mg/kg, po measured 2 hrs post dose by LC-MS/MS analysis; type: ADME, organism-based; procedure, shortened: as §1
[20] = Metabolic stability in rat liver microsomes assessed as parent compound remaining at 3 uM incubated for 15 mins by LC-MS analysis; type: ADME, Microsome; conditions: liver microsomes, read-out: Stability; procedure, shortened: as §3
[21] = Drug level in cynomolgus monkey plasma at 10 mg/kg, po measured at 2 hrs post dose by LC-MS/MS analysis; type: ADME, organism-based, Macaca fascicularis
Procedure, shortened: (§4)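 Cynomolgus monkeys (n = 3/group) fitted with subcutaneous CSF ports were dosed orally at 0.4−15.7 μmol/kg in 5% Solutol plus 20% Captisol in 25 mM PBS, pH 2. CSF (about 0.30 mL) and blood were sampled predose and at 0.5, 1, 2, 3, 4, 8, 12 and 24 h. Quantitation limit 1.0 ng/mL; mean ± SD.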

[22] = Efflux ratio of apparent permeability in human Caco2 cells; type: ADME, cell-based; conditions: Caco-2
[23] = Intrinsic clearance in cynomolgus monkey; type: ADME, Macaca fascicularis
[24] = Drug level in cynomolgus monkey CSF at 10 mg/kg, po measured at 2 hrs post dose by LC-MS/MS analysis; type: ADME, organism-based, Macaca fascicularis, Cerebrospinal fluid; conditions: read-out: Drug uptake; procedure, shortened: as §4

| Compound | concentration at 2 h [1] | concentration at 2 h [2] | concentration at 2 h [3] | concentration at 2 h [4] | IC50 [5] | Activity [6] | concentration at 2 h [8] | concentration at 2 h [9] | Activity [10] | concentration at 2 h [11] | solubility thermodynamic [12] | Activity [13] | concentration at 2 h [14] | concentration at 2 h [15] | Activity [16] | concentration at 2 h [17] | concentration at 2 h [18] | concentration at 2 h [19] | remaining at 0.25 h, 3 µM [20] | also measured |
| --- | --- | --- | --- | --- | --- | --- | --- | --- | --- | --- | --- | --- | --- | --- | --- | --- | --- | --- | --- | --- |
| Cl.Cn1cc(S(=O)(=O)N2CCN(C3(CNC(=O)c4ccc(C(F)(F)F)cc4Cl)CCC(F)(F)CC3)CC2)nn1 | 39.2 nM | 432 nM | 3.7 nM | 2.7 nM | 671 pM | 166% | 64.9 nM | 7.5 nM | 106.6% | 7.5 nM | 9.9 µM | 306.4% | 18 nM | 13.1 nM | 251.8% | 4 nM | 76.9 nM | 204 nM | 85% | remaining at 0.25 h, 3 µM ([7]; liver microsomes, read-out: Stability): 60% |
| CC(NC(=O)c1ccc(C(F)(F)F)cc1Cl)C1(N2CCN(S(=O)(=O)c3cn(C)nn3)CC2)CCC(F)(F)CC1.Cl (single isomer, unassigned; (+)) | 12.5 nM | 318 nM | 0.1 nM | < 1 ng/mL | 1060 pM | 119.3% | 32.2 nM | 3.2 nM | 100.4% | 1.7 nM | 22.2 µM | 326.4% | 3.2 nM | 3.6 nM | 160.5% | 0.5 nM | 11.4 nM | 52.2 nM | 76% | concentration at 2 h [21]: 222 ng/mL; Stability ([7]; microsomes, 0.25 h, 3 µM): 74%; efflux ratio [22]: 2; CL [23]: 12 microL/ml/min; concentration at 2 h [24]: 11.3 ng/mL |
